T cruzi inh: inhibitors of intracellular T. cruzi growth, primary screen, luminescence, NIH3T3 host cells. T. cruzi beta-gal in NIH3T3, 90 h. inhibition, % (concentration not given with the values). 300,000 compounds, 1.4% hits;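 active means mean inhibition across valid replicates above about 55%, limit read from the data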;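 further: signal also drops with host cell toxicity which is not excluded here; higher percent means less beta-gal luminescence so fewer parasites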
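Test system: β-gal T. cruzi (Tulahuen C4) inside NIH/3T3 cells / Quantity: 5,000 cells/well / Measured by: luminescence from GalScreen with 0.05% NP40, read after 60 min / Medium: DMEM plus 2% FBS / Measure: parasite load inhibition, % / Reagent: Tulahuen C4 trypomastigotes, 5000/well / Schedule: co-culture of at least 90 h after 3 h attachment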
CSC inhib: cancer stem cell viability inhibitors, primary screen, luminescence; cancer stem cell-like cells viability; inhibition, % at 7.5 µM; 300,000 compounds, 1.1% hits; AID 2717, 2010; in the data active means inhibition above about 75%; tested in HMLE shEcad cells
Mdm2-MdmX inh: inhibitors of human Mdm2-MdmX association, primary screen, cell-based, luminescence, split luciferase, SaOS-2, uHTS. Protein Mdm4 (Homo sapiens) + E3 ubiquitin-protein ligase Mdm2 (Homo sapiens), …. inhibition, % at 8 µM. 330,000 compounds, 3% hits. SaOS-2 split-luciferase Mdm2/MdmX complementation;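 active means inhibition of at least 50% at 8 µM in the primary screen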
Beta apoptosis: inhibitors of cytokine-induced beta cell apoptosis, primary screen, luminescence; INS-1E cytokine-induced death, ATP luminescence, 48 h; percent of positive-control rescue, neutral wells zero; protection from apoptosis, % (concentration not given with the values); 300,000 compounds, 0.8% hits; AID 435005, 2010;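 active means Every replicate reaches about 75%, or at least half do and their mean reaches it too, limit read from the data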;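 further: higher means more ATP so stronger rescue from cytokine killing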
XBP1 UPR activ: activators of adaptive XBP1 UPR arm, primary screen, cell-based, CHO-XBP1 luciferase reporter, luminescence, uHTS. IRE1-XBP1 UPR activation; percent of tunicamycin response, DMSO as zero. activation, % at 20 µM. 330,000 compounds, 0.33% hits;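 active means versus positive control, 20 µM dose yields 30% or more activation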
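assay system = CHO-XBP1 luciferase reporter cells | amount = 1000 cells/well | buffer or medium = F12 plus 10% FBS | compound dosing = single point, 20 µM final compound, 1% DMSO | incubation = 16-18 h cell attachment at 37 °C, then 6 h compound exposure | detection = Steady-Glo luminescence read | controls = tunicamycin 10 µg/mL and vehicle-only wells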
CHOP UPR activ: activators of apoptotic CHOP UPR arm, primary screen, cell-based, CHO-CHOP luciferase reporter, luminescence, uHTS; UPR activation; percent of tunicamycin response over DMSO baseline; activation, % at 10 µM; 330,000 compounds, 0.34% hits;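 active means at 10 µM dose, activation of 40% or more, normalized to positive control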
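measured by = luciferase luminescence | assay system = CHO-CHOP cells, stable luciferase reporter of PERK-eIF2a-CHOP signalling | amount = 500 reporter cells seeded per well | timing = 6 h compound exposure at 37 °C after overnight seeding | controls = positive tunicamycin 10 µg/mL, negative DMSO alone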
UPR CHOP confirm: activators of apoptotic CHOP UPR arm, confirmation, cell-based, CHO-CHOP luciferase reporter, single concentration. CHO-CHOP cells, CHOP-luciferase reporter luminescence; percent of tunicamycin response, DMSO as zero. activation, % at 10 µM. shares compounds with CHOP UPR activ. AID 463112, 2010. 1,000 compounds, 64% hits; in the data active means activation above about 33%
UPR XBP1 confirm: IRE1-XBP1 UPR arm activators, confirmation, cell-based, CHO-XBP1 luciferase reporter, luminescence, single concentration. shares compounds with XBP1 UPR activ. activation, % at 20 µM. 1,000 compounds, 63% hits;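 active means reporter signal at least 30% of the positive control's activation in two or more of four replicate wells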
Mdm2 MdmX conf: Mdm2-MdmX complex disruptors, retested hits, confirmation, luminescence, single concentration | shares compounds with Mdm2-MdmX inh | Mdm2-MdmX binding, luminescent assay | inhibition, % at 8 µM | 10,000 compounds, 55% hits | AID 489028, 2010; in the data active means inhibition above about 40%
Full FLuc ctr: full-length luciferase signal inhibition, confirmation, counter-screen for Mdm2/MdmX interaction inhibitor project, cell-based, single concentration, SaOS-2 | shares compounds with Mdm2-MdmX inh | SaOS-2 full-length luciferase counterscreen, luminescence | inhibition, % at 8 µM | 6,200 compounds, 77% hits | AID 504607, 2011;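 active means mean inhibition at 8 µM reaching about 37%, which flags the compound as non-specific, limit read from the data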;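 further: p53-null SaOS-2 cells with luciferase driven by a doxycycline-inducible promoter; compound on cells about two nights before reading with doxycycline added after day one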
Of the large screens only hits and unclear results are named; the others gave an inactive call (follow-up assays come after a bar, where shown). An excerpt weighted towards active compounds, which were near 5% of everything screened.

CC(C)C(=O)N1CCN(c2ccc(NC(=O)c3ccc([N+](=O)[O-])o3)cc2)CC1	Mdm2-MdmX inh 72, CHOP UPR activ 108 | UPR CHOP confirm 71 | Mdm2 MdmX conf 52 | Full FLuc ctr inactive
CCSC1(SCC)N=C(N)C2(C#N)C(c3ccc(OC)c(OC)c3OC)C12C#N (stereo not drawn)	Mdm2-MdmX inh 69, CHOP UPR activ 214 | UPR CHOP confirm 307 | Mdm2 MdmX conf 50 | Full FLuc ctr inactive
CC(=O)N(\C=C/C=C/C=C1\Sc2ccccc2C1=O)c1ccccc1	Mdm2-MdmX inh 81, CHOP UPR activ 64 | UPR CHOP confirm 35 | Mdm2 MdmX conf inactive
CCOc1ccc2nc(SC3CC(=O)N(c4ccc(OC)cc4)C3=O)sc2c1 (stereo not drawn)	Mdm2-MdmX inh 66, CHOP UPR activ 45 | UPR CHOP confirm inactive | Mdm2 MdmX conf inactive
COc1ccc(C2Nc3ccc4ccccc4c3-c3c2c(=O)oc2ccccc32)cc1 (stereo not drawn)	T cruzi inh 66, Mdm2-MdmX inh 79, XBP1 UPR activ 134, CHOP UPR activ 49 | UPR CHOP confirm 47 | Mdm2 MdmX conf inactive
NC(=O)c1ccccc1NC(=O)c1ccc2c(c1)OCO2	none
COc1cc(OC)cc(C(=O)NC(=S)Nc2cc3oc4ccccc4c3cc2OC)c1	Mdm2-MdmX inh 72, CHOP UPR activ 101 (no result: CSC inhib) | UPR CHOP confirm 74 | Mdm2 MdmX conf inactive
Cc1ccc(C2=NN(C(=O)CCl)C(c3cccs3)C2)o1 (stereo not drawn)	Mdm2-MdmX inh 100, CHOP UPR activ 41 (no result: CSC inhib) | UPR CHOP confirm inactive | Mdm2 MdmX conf 100 | Full FLuc ctr 51
Nc1c(C(=O)Nc2ccc(S(=O)(=O)N3CCCC3)cc2)sc2nc3ccc(OC(F)(F)F)cc3cc12	Mdm2-MdmX inh 90, Beta apoptosis 98, XBP1 UPR activ 194, CHOP UPR activ 311 | UPR CHOP confirm 72 | UPR XBP1 confirm 162 | Mdm2 MdmX conf inactive
CC(C)(C)c1ccc(Oc2ccc(NC(=O)c3ccco3)cn2)cc1	CSC inhib 99, Mdm2-MdmX inh 56, Beta apoptosis 75, CHOP UPR activ 43 | UPR CHOP confirm inactive | Mdm2 MdmX conf inactive | Full FLuc ctr 69
O=[N+]([O-])c1ccc(-c2ccc(C=Nc3cccc4ccccc34)o2)cc1	none
CC(=O)NCCC(=O)Nc1sc2c(c1-c1nc3ccccc3[nH]1)CCCC2	none
Brc1ccc(-c2nnc3ccc(N4CCN(c5ccccc5)CC4)nn23)cc1	Mdm2-MdmX inh 100, XBP1 UPR activ 47, CHOP UPR activ 54 | UPR CHOP confirm inactive | UPR XBP1 confirm inactive | Mdm2 MdmX conf 45 | Full FLuc ctr 77
O=C(Cn1cnc2cc([N+](=O)[O-])ccc2c1=O)Nc1ccc(N2CCOCC2)cc1	none
Cc1ccc(C(=O)N[C@@H](C)CN2C3=NC[C@H](C)N3C[C@H]2Cc2ccc(O)cc2)cc1Br	none (no result: CSC inhib, Beta apoptosis)
Cc1ccc(Cc2cnc(NC(=O)/C(C#N)=C/c3ccc(-c4ccc([N+](=O)[O-])cc4)o3)s2)cc1	Mdm2-MdmX inh 58, XBP1 UPR activ 136, CHOP UPR activ 123 | UPR CHOP confirm 78 | UPR XBP1 confirm 166 | Mdm2 MdmX conf inactive
Cc1c(Cl)cccc1NC(=O)Cn1cc(C(F)(F)F)cc(Cl)c1=O	none
CC(C)c1cccc(C2=CC(=O)C[C@H](c3ccc4c(c3)OCO4)C2)c1	none (no result: T cruzi inh)
CN1CCN(c2ccc(NC(=O)c3ccc([N+](=O)[O-])o3)cc2Cl)CC1	Mdm2-MdmX inh 64, CHOP UPR activ 99 | UPR CHOP confirm 59 | Mdm2 MdmX conf 50 | Full FLuc ctr inactive
COc1ccc2cc1Oc1ccc(cc1)CC1c3c(cc(OC)c4c3Oc3cc5c(cc3O4)CCNC5C2)CCN1C (stereo not drawn)	T cruzi inh 66, Mdm2-MdmX inh 100, XBP1 UPR activ 52, CHOP UPR activ 41 (no result: Beta apoptosis) | UPR CHOP confirm 39 | UPR XBP1 confirm 30 | Mdm2 MdmX conf 100 | Full FLuc ctr inactive
CCC1(c2ccccc2)NC(=O)N(CC(=O)NC2CCCCCC2)C1=O (stereo not drawn)	none (no result: T cruzi inh)
CN(C)CC(C(=O)c1ccccc1)c1ccccc1 (stereo not drawn)	T cruzi inh 58, Mdm2-MdmX inh 100, Beta apoptosis 106, CHOP UPR activ 159 | UPR CHOP confirm 41 | Mdm2 MdmX conf 85 | Full FLuc ctr 52
CS(=O)(=O)c1nc(-c2ccc(Br)cc2)cc(-c2ccccc2)c1C#N	CSC inhib 86, Mdm2-MdmX inh 100, CHOP UPR activ 279 | UPR CHOP confirm 130 | Mdm2 MdmX conf 76 | Full FLuc ctr 52
CC(C(=O)N1c2ccccc2CC1C)N1CCN(S(=O)(=O)c2ccccc2F)CC1 (stereo not drawn)	none (no result: T cruzi inh)
CCCC(CCC)c1nc2ccncc2[nH]1	none
O=C(Nc1c2c(nc3ccccc13)CCCC2)c1cccc([N+](=O)[O-])c1	none
COc1ccc(-n2nc(C)c3sc(C)nc3c2=O)cc1	none
CCCCCCCN1C(Nc2ccccc2)=NC[C@@H]1CC(C)C	none
Cc1ccc(NC(=O)Cn2cc([N+](=O)[O-])nc2C)cc1C	none
O=C(NCc1ccccc1Cl)c1cccc2c1C(=O)c1ccc(-c3ccc(OC(F)(F)F)cc3)cc1S2(=O)=O	Mdm2-MdmX inh 68, XBP1 UPR activ 164, CHOP UPR activ 128 (no result: T cruzi inh) | UPR CHOP confirm 85 | UPR XBP1 confirm 115 | Mdm2 MdmX conf inactive

Screening data (PubChem)
